Activity calls are given as the source filed them. The rule behind the calls is not given here.
How the values were obtained:
[1] = Antiproliferative activity against human HCT116 cells after 72 hrs by MTT assay; assay type: functional, cell-based; details: HCT-116, 72 h
AGS [2] = assay: Induction of apoptosis in human AGS cells assessed as early apoptotic cells at 1 uM after 24 hrs by annexin V-FITC staining-based flow cytometric analysis (Rvb=7.2%); assay type: functional
Method in brief: (§1)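 AGS cells exposed to compound for 24 h; Annexin V-FITC staining and flow cytometry used to give percentage of apoptotic cells; mean ± S.E. from at least three independent experiments.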

AGS [3] = assay: Downregulation of SIRT1 protein level in human AGS cells at 1 and 5 uM after 24 after 24 hrs by Western blot analysis; assay type: functional, cell-based
[4] = target: T1, Ecto-NOX disulfide-thiol exchanger 2 (Homo sapiens) (UniProt Q16206); assay: Inhibition of tNOX in human AGS cells assessed as decrease in intracellular NAD+/NADH ratio in human AGS cells at 5 uM incubated for 5 mins
T1 sequence (whole entry): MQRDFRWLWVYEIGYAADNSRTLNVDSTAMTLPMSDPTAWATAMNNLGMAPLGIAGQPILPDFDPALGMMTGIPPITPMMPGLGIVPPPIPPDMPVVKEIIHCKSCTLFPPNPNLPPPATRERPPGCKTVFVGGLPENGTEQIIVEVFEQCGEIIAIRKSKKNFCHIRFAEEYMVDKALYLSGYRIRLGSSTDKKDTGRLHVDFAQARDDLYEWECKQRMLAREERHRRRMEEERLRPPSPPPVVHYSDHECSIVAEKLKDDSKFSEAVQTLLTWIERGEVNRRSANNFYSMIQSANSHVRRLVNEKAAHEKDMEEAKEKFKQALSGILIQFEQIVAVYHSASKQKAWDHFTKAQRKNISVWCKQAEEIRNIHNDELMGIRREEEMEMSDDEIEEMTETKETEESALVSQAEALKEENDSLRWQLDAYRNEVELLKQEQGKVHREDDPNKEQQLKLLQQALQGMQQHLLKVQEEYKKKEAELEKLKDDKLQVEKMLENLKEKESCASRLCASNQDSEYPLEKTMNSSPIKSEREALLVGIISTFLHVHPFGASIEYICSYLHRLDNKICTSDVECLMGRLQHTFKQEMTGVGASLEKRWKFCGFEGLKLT

K562 [5] = assay: Drug uptake in human K562 cells at 3 uM incubated for 2 hrs in presence of verapamil by flow cytometric analysis; assay type: ADME, cell-based; details: k562, 2 h
Method in brief: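 K562 and K562/4 cells incubated 2 h with 3 µM compound; uptake measured by flow cytometry as ratios (arbitrary units) of mean fluorescence channels of the histograms; verapamil (10 µM), a Pgp transport blocker, added 30 min before compound where used.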

AGS [6] = assay: Induction of apoptosis in human AGS cells assessed as viable cells at 1 uM after 24 hrs by annexin V-FITC staining-based flow cytometric analysis (Rvb=91.5%); assay type: functional; details: read-out: Activity; method in brief: as §1
[7] = target: T2, NAD-dependent protein deacetylase sirtuin-1 (Homo sapiens, UniProt Q96EB6); assay: Inhibition of human recombinant SIRT1 deacetylase activity using Arg-His-Lys-Lys(epsilon-acetyl)-AMC as substrate incubated for 45 mins by fluorescence analysis
T2 sequence (Q96EB6 whole entry): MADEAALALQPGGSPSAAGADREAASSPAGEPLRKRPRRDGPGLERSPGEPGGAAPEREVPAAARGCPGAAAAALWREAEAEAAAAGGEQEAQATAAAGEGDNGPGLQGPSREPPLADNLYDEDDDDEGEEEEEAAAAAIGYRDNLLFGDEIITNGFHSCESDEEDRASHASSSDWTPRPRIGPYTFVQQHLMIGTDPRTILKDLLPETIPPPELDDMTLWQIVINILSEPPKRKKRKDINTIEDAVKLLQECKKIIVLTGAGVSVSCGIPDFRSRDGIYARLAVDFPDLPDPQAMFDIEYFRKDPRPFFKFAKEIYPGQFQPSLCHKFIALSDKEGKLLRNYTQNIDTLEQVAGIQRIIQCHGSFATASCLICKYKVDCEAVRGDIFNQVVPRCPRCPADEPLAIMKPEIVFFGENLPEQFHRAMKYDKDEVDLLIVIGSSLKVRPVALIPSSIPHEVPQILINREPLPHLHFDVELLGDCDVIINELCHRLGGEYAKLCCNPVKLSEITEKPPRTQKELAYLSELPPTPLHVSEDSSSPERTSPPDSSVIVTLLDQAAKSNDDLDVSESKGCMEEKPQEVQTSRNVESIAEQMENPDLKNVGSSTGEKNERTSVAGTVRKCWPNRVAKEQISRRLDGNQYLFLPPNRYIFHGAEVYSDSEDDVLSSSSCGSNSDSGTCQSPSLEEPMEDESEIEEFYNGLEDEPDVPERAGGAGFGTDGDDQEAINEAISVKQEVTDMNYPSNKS

AGS [8] = assay: […] in human AGS cells assessed as downregulation of beta-catenin after 24 hrs by Western blot analysis; assay type: functional, cell-based
K562 [9] = assay: Antiproliferative activity against human K562 cells after 72 hrs by MTT assay; assay type: functional, cell-based; details: K562, 72 h
[10] = target: T3, DNA topoisomerase 1 (Homo sapiens) (UniProt P11387); assay: Inhibition of Top1 (unknown origin)-mediated relaxation of pBR322 DNA at 0.5 uM incubated for 30 mins by ethidium bromide staining-based gel electrophoresis assay
T3 sequence (whole entry): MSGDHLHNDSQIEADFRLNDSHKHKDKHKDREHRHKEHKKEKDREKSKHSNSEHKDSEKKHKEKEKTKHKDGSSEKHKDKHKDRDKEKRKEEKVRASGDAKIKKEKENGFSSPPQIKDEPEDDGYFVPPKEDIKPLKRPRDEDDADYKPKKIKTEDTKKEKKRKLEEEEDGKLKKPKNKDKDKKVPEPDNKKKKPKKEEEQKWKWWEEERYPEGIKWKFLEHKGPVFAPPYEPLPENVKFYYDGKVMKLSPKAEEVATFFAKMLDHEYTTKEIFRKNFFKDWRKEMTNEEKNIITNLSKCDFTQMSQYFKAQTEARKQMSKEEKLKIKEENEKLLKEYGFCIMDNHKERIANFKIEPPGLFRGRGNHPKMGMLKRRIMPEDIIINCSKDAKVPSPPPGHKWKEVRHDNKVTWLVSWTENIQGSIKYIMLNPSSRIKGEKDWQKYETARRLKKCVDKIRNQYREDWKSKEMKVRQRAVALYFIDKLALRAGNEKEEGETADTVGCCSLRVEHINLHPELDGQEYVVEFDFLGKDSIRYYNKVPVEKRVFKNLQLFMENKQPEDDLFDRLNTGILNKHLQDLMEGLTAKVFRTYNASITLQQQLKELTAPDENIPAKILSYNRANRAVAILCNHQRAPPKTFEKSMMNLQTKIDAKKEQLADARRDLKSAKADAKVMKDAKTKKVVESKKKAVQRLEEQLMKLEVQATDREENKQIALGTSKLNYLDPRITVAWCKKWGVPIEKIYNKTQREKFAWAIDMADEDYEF
Method in brief: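 Supercoiled pBR322 plasmid treated with Top1 without drug or with compound at 0.5, 2.5 or 10 µM; camptothecin as reference; relaxation assessed by gel electrophoresis.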

For CNCCNc1c2c(c(NCCNC)c3occc13)C(=O)c1ccccc1C2=O, the IC50 [1] was 100 nM, the Activity (AGS [2]) was 21.6% and the Activity (AGS [3]) was “Active”. For the same molecule, the inhibition [4] was “Active”, the Drug uptake (K562 [5]) was “Active” and the viability at 1 µM (AGS [6]) was 61.6%. The IC50 [7] was 3930 nM, the Activity (AGS [8]) was “Active” and the IC50 (K562 [9]) was 210 nM. The inhibition [10] was “Active”.
